Tests used:
Assay type in all cases: functional
[1] = system: Rattus norvegicus; test: Percent change in high-density lipoprotein cholesterol in hypercholesterolemic rats dosed at 100 mg/kg/day for 8 days
[2] = system: Rattus norvegicus; test: Percent change in triglycerides in hypercholesterolemic rats at a dose of 100 mg/kg/day for 8 days
[3] = system: Rattus norvegicus; test: Percent change in total plasma cholesterol in hypercholesterolemic rats dosed at 100 mg/kg/day for 8 days
[4] = system: Rattus norvegicus; test: Percent change in high-density lipoprotein cholesterol following oral administration of compound in normal chow-fed rats at 100 mg/kg/day for 4 days
Procedure, shortened: (§1)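 Chow-fed male Sprague–Dawley CD rats, 60–80 g, gavaged 100 mg/kg/day for 4 days in 1.3% Tween 80/0.25% CMC. Fasted overnight, bled 24 h after the last dose. Total cholesterol and glycerol-blanked triglycerides read enzymatically; lipoproteins by FPLC with cholesterol per fraction. % change versus control; six per group, p < 0.05.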

[5] = system: Rattus norvegicus; test: Percent change in low-density lipoprotein cholesterol following oral administration of compound in normal chow-fed rats at 100 mg/kg/day for 4 days; procedure, shortened: as §1
[6] = system: Rattus norvegicus; test: Percent change in triglycerides following oral administration of compound in normal chow-fed rats at 100 mg/kg/day for 4 days; procedure, shortened: as §1
[7] = system: Rattus norvegicus; test: Percent change in total plasma cholesterol following oral administration of compound in normal chow-fed rats at 100 mg/kg/day for 4 days; procedure, shortened: as §1
[8] = system: Rattus norvegicus; test: Percent change in very low-density lipoprotein cholesterol following oral administration of compound in normal chow-fed rats at 100 mg/kg/day for 4 days; procedure, shortened: as §1

| Structure (SMILES) | Change [1] | Change [2] | Change [3] | Change [4] | Change [5] | Change [6] | Change [7] | Change [8] |
| --- | --- | --- | --- | --- | --- | --- | --- | --- |
| CCN1CCCC(=O)N(c2ccc(Cl)cc2C)C1=S | 15% | -15% | 58.8% | – | – | – | – | – |
| CCN1CC(=O)N(c2cc(C)ccc2C)C1=S | 124% | -6% | 49% | 31.9% | -8.3% | -2.5% | 26.4% | 31.3% |
| Cc1cccc(Cl)c1N1C(=O)CN(C)C1=S | 84% | -56% | 17% | 75.7% | 0% | -37.9% | 71.2% | 89.4% |
| CCN1CC(=O)N(c2cc(F)ccc2C)C1=S | 112% | -36% | 35% | 102.4% | 14% | -6.3% | 95.2% | 131.6% |
| O=C1CN(Cc2ccccc2)C(=S)N1c1c(Cl)cccc1Cl | -2.2% | -54% | 25.3% | – | – | – | – | – |
| CN1OCC(=O)N(c2cccc3c2CCC3)C1=S | 192% | -26% | -2% | 81.8% | 42.3% | -31.2% | 78.5% | 68% |
| C=CCN1CC(=O)N(c2c(C)cccc2C)C1=S | 177% | -45% | -5% | 120.4% | -18.8% | -29.9% | 86% | -45.8% |
| CCN1CC(=O)N(C2CCCCC2)C1=S | 5.4% | 28% | -7.4% | – | – | – | – | – |
| CCN1CC(=O)N(c2cc(Cl)ccc2C)/C1=N/C#N | 17% | -25% | 15% | – | – | – | – | – |
| CN1OCC(=O)N(C(c2ccccc2)c2ccccc2)C1=S | 60% | 9% | 22% | 33.7% | 43.8% | -44.1% | 17.6% | -29.3% |
| Cc1ccc(Cl)cc1N1C(=O)C(C)N(C)C1=S (centres undefined) | 220% | -58% | -8% | 67.9% | 800% | 207.2% | 276.5% | 134.7% |
| CCN1C(=O)C(=O)N(c2ccc(F)cc2)C1=S | 23% | -48% | 44% | – | – | – | – | – |
| CCN1CCC(=O)N(c2c(C)cccc2Cl)C1=S | 199% | -16% | 23% | 45.5% | -1.1% | -35.7% | 45.4% | -5.3% |
| CN1CC(=O)N(CCc2ccc(Cl)cc2)C1=S | -15.5% | 24% | -10.2% | – | – | – | – | – |
| CCN1CC(=O)N(c2c(Cl)cccc2Cl)C1=S | 142% | -37% | 53.4% | 60.2% | 6.8% | -35.8% | 57% | 0% |
| CCc1cccc(C(C)C)c1N1C(=O)CN(CC)C1=S | 54% | 5% | -62% | 48.7% | -22.3% | -12.2% | 30.9% | -50% |
| CCc1cccc(C(C)C)c1N1C(=O)CCN(CC)C1=S | 34% | -11% | 2% | – | – | – | – | – |
| CCN1C(=S)N(c2cc(Cl)ccc2C)C(=O)C1(C)C | -9% | 15% | 0% | – | – | – | – | – |
| CCN1C(=S)N(c2cc(Cl)ccc2C)C(=O)C1c1ccccc1 (centres undefined) | 187% | 76% | 60% | – | – | – | – | – |
| CN1CC(=O)N(c2ccc3c(c2)CCC3)C1=S | 112% | -26% | -3% | 46% | -40.3% | -0.9% | 26% | 26.3% |
| CN1CC(=O)N(c2ccccc2)C1=S | 66% | 10% | 25% | – | – | – | – | – |
| COC(=O)CCN1CC(=O)N(c2ccc(Cl)cc2C)C1=S | 27% | -32% | 14% | – | – | – | – | – |
| CN1CC(=O)N(c2c(Cl)cccc2Cl)C1=S | 92% | -43% | 4.6% | 109.3% | 39.6% | -33.3% | 83.9% | -3.3% |
| C#CCN1CC(=O)N(c2c(C)cccc2C)C1=S | 325% | 0% | -15% | 85.1% | 27.9% | -48.5% | 98% | -23% |
| CCN1CC(=O)N(c2ccc(OC(F)(F)F)cc2)C1=S | 265% | -72% | -1% | 71.4% | 127.5% | 2.8% | 197.6% | 543.5% |
| CCN1CC(=O)N(c2ccc3ccccc3c2)C1=S | 65% | -33% | -18.1% | – | – | – | – | – |
| CCN1CC(=O)N(CCc2ccccc2)C1=S | 30% | 6% | -14% | – | – | – | – | – |
| CN1CC(=O)N(C(c2ccccc2)c2ccccc2)C1=S | 57% | 92% | 3.4% | – | – | – | – | – |

| Structure (SMILES) | Change [1] | Change [2] | Change [3] | Change [4] | Change [5] | Change [6] | Change [7] | Change [8] |
| --- | --- | --- | --- | --- | --- | --- | --- | --- |
| CCN1C(=S)N(c2c(C)cccc2Cl)C(=O)C1(C)C | -5% | -22% | 16% | – | – | – | – | – |
| CCN1CCC(=O)N(c2c(Cl)cccc2Cl)C1=S | 16% | -6% | 42% | – | – | – | – | – |
| CCN1C(=S)N(c2ccc(F)cc2)C(=O)C1c1ccccc1 (centres undefined) | 67% | 35% | 31% | – | – | – | – | – |
| CCN1CCCC(=O)N(c2cc(Cl)ccc2C)C1=S | 50% | 14% | 7% | – | – | – | – | – |
| CN1CC(=O)N(c2cccnc2)C1=S | 29% | 150% | -11.4% | – | – | – | – | – |
| CCN1C(=S)N(c2c(C)cccc2C)C(=O)C1(C)C | -2% | 17% | 13% | – | – | – | – | – |
| Cc1ccc(CCN2C(=O)CN(C)C2=S)cc1 | -26.6% | 27% | -11% | – | – | – | – | – |
| CN1CC(=O)N(CCCCc2ccccc2)C1=S | -21% | 41% | -4.3% | – | – | – | – | – |
| Cc1ccc(Cl)cc1N1C(=O)CN(C)C1=O | -8% | -7% | 37% | – | – | – | – | – |
| CCN1C(=O)C(=O)N(c2cc(Cl)ccc2C)C1=S | 242% | -22% | 32% | 87.6% | 71.9% | – | 123.4% | 67.3% |
| CCN1CCC(=O)N(c2ccc(C)cc2C)C1=S | -3% | 2% | 27% | – | – | – | – | – |
| CCN1CC(=O)N(c2ccc(F)cc2)C1=S | 59% | -18% | 78% | – | – | – | – | – |
| CN1CC(=O)N(Cc2ccccc2Cl)C1=S | 23% | 11% | 14% | – | – | – | – | – |
| CCc1cccc(C)c1N1C(=O)CCN(CC)C1=S | 60% | 2% | 52% | – | – | – | – | – |
| CCCCN1CC(=O)N(c2c(C)cccc2Cl)C1=S | 53% | -38% | 30% | – | – | – | – | – |
| CN1CC(=O)N(CCN2CCCCC2)C1=S | -40% | 33% | -3.3% | – | – | – | – | – |
| CCN1C(=S)N(c2c(Cl)cccc2Cl)C(=O)C1(C)C | -18% | -19% | -16% | – | – | – | – | – |
| CCN1CC(=O)N(c2cc(C)c(C)cc2C)C1=S | 112% | -11% | 39% | – | – | – | – | – |
| CCN1C(=S)N(c2c(Cl)cccc2Cl)C(=O)C1c1ccccc1 (centres undefined) | 39% | 25% | 18% | – | – | – | – | – |
| Cc1ccc(Cl)cc1N1C(=O)C(=O)N(C)C1=S | 196% | -26% | 44% | – | – | – | – | – |
| CCN1CC(=O)N(CCc2ccc(F)cc2)C1=S | 49% | -17% | -8.8% | – | – | – | – | – |
| CCN1CC(=O)N(c2ccccc2SC)C1=S | 60% | -8% | 13% | – | – | – | – | – |
| CCN1CC(=O)N(c2cc(Cl)ccc2C)C(=S)C1 | 10% | -27% | 28% | – | – | – | – | – |
| CCN1CC(=O)N(c2ccc(N(C)C)cc2)C1=S | 49% | -41% | 123% | – | – | – | – | – |
| CCN1CCC(=O)N(c2cc(Cl)ccc2C)C1=S | 76% | 44% | 53% | – | – | – | – | – |
| CCN1CC(=O)N(c2cc(Cl)ccc2OC)C1=S | 39% | 51% | 24% | – | – | – | – | – |
| Cc1cccc(Cl)c1N1C(=O)CN(c2ccccc2)C1=S | 39% | 16% | 2.2% | – | – | – | – | – |

— ChEMBL document CHEMBL1148398, “Design, synthesis, and biological evaluation of thio-containing compounds with serum HDL-cholesterol-elevating properties” (2004)
